Measurements: ChEMBL document CHEMBL4834471 (J Med Chem, 2021)
The source made the active and inactive calls. The calls are words filed in the database; no cut-off is given here.

Columns and labels:
[1] = molecular target: T1, Prostaglandin E synthase (Homo sapiens) (UniProt O14684); experiment: Inhibition of mPEGS1 in pathogenic Escherichia coli-stimulated human macrophages M1 at 1 uM by UPLC-MS/MS analysis; details: Macrophage
T1 sequence (whole entry): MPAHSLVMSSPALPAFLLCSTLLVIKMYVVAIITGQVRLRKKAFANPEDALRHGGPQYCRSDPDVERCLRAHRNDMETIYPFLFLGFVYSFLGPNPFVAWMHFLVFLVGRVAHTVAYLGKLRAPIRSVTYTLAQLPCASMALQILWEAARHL
How it was run: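 M1 macrophages obtained by GM-CSF differentiation for 6 days, then LPS/IFN-γ polarization for 48 h. Treated with compound at 1 μM and stimulated with pathogenic E. coli; lipid mediator network profiled by metabololipidomics against vehicle.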

[2] = Drug concentration in peritoneal exudate of CD-1 mouse at 30 mg/kg, po after 30 mins; type: ADME, organism-based, Peritoneal fluid; details: read-out: Ct
How it was run: (§1)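 Oral dosing at 30 mg/kg in zymosan peritonitis; mice killed 30 min after zymosan injection. Compound concentrations measured in plasma and in peritoneal exudate.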

[3] = molecular target: T2, Bifunctional epoxide hydrolase 2 (Homo sapiens) (UniProt P34913); experiment: Inhibition of recombinant human sEH expressed in Sf9 insect cells at 10 uM using PHOME as substrate preincubated for 10 mins followed by substrate addition and measured after 60 mins by fluorescence microplate method; details: time 70.0 min
T2 sequence (whole entry): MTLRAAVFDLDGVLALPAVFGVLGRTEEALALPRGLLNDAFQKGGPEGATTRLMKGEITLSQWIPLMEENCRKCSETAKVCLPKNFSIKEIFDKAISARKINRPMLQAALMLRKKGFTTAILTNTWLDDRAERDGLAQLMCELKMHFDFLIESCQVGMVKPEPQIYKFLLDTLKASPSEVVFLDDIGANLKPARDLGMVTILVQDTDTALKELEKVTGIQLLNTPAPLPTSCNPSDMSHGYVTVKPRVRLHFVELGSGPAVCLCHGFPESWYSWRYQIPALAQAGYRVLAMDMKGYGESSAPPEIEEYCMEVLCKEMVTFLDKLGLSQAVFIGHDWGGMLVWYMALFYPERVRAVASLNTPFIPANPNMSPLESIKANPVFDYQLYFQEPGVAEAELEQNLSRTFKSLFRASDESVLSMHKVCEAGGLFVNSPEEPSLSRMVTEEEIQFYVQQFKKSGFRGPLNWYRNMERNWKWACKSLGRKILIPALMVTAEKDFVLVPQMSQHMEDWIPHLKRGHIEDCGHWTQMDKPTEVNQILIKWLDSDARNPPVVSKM

Mus musculus [4] = experiment: Antiinflammatory activity in zymosan-induced CD-1 mouse peritonitis model assessed as reduction in vascular permeability at 10 mg/kg, ip preincubated with compound for 30 mins followed by zymosan addition and measured after 30 mins; type: functional, organism-based; details: time 60.0 min
How it was run: (§2)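 Zymosan peritonitis with compound 10 mg/kg i.p. Vascular permeability assessed at 30 min after zymosan. Exudate LTB4 (ELISA) and peritoneal immune cell infiltration assessed at 4 h. Two-tailed unpaired t-test of log data.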

[5] = molecular target: T3, Polyunsaturated fatty acid lipoxygenase ALOX12 (Homo sapiens) (UniProt P18054); experiment: Inhibition of 12-LOX in human PMNL assessed as reduction in 12-LOX product formation at 10 uM treated with AA and A23187 by RP-HPLC method; type: tissue-based
T3 sequence (whole entry): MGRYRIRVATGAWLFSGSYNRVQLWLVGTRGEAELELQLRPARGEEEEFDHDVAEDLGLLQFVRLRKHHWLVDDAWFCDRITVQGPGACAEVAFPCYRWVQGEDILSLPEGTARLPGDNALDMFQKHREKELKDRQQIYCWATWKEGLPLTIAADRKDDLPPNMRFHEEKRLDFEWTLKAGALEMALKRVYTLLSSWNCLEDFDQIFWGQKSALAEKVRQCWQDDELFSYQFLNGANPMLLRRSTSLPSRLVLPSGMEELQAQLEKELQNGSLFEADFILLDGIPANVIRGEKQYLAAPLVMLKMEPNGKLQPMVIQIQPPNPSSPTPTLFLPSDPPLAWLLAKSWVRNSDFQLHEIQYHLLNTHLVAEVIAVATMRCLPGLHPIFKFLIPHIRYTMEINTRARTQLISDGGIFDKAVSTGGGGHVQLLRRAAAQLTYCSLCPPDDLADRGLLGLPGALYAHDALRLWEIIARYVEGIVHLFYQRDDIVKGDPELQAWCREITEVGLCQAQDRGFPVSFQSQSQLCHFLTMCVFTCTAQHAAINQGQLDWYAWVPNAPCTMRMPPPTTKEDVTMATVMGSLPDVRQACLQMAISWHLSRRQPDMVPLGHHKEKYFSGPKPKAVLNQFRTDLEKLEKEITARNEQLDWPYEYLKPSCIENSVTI

Mus musculus [6] = experiment: Antiinflammatory activity in zymosan-induced CD-1 mouse peritonitis model assessed as reduction in immune cell infiltration into peritoneal cavity at 10 mg/kg, ip preincubated with compound for 30 mins followed by zymosan addition and measured after 4 hrs; type: functional, organism-based; details: time 270.0 min; how it was run: as §2
Mus musculus [7] = experiment: Antiinflammatory activity in zymosan-induced CD-1 mouse peritonitis model assessed as reduction in LTB4 level at 10 mg/kg, ip preincubated with compound for 30 mins followed by zymosan addition and measured after 4 hrs by ELISA; type: functional, organism-based; details: time 270.0 min; how it was run: as §2
Monocyte = experiment: Cytotoxicity against human monocytes assessed as reduction in LDH release at 1 to 10 uM after 2 to 24 hrs by CytoTox96 nonradioactive assay; type: cell-based; details: dose lower 1 µM, time lower 2 hrs, dose upper 10 µM, time upper 24 hrs
How it was run: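 Monocytes at 4 × 10^5/mL in monocyte medium treated 2 or 24 h at 37 °C, 5% CO2, with 0.1% DMSO vehicle. LDH release measured by CytoTox 96 kit, with Triton X-100 (0.8%) defining maximum release.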

Mus musculus [8] = experiment: Antiinflammatory activity BALB/c mouse assessed as restoration of salbutamol-induced adrenergic bronchial relaxation at 10 mg/kg, po administered on day 0 and 7 and measured upto 21 days; type: functional, organism-based; details: time day <=21
[9] = Drug concentration in plasma of CD-1 mouse at 30 mg/kg, po after 30 mins; type: ADME, organism-based; how it was run: as §1
HepaRG = experiment: Induction of CYP3A4 expression in human HepaRG cells at 0.1 to 10 uM incubated for 48 hrs by fluorescence based assay; type: functional, cell-based; details: dose 0.1-10 µM
How it was run: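 Differentiated HepaRG cells treated for 48 h; CYP3A4-expressing cells visualized by fluorescence imaging at 20× magnification; n = 3 independent experiments, with n = 9 for untreated cells.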

Keratinocyte = experiment: Cytotoxicity against human Keratinocytes assessed as reduction in cell viability at 10 to 100 uM after 24 hrs by MTT assay; type: cell-based; details: dose 10-100 µM
Mus musculus [10] = experiment: Antiinflammatory activity in zymosan-induced CD-1 mouse peritonitis model assessed as increase in RvE3 levels at 10 mg/kg, po preincubated with compound for 60 mins followed by zymosan addition and measured after 30 mins by UPLC-MS/MS analysis; type: functional, organism-based; details: time 90.0 min
How it was run: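 Oral dosing at 10 mg/kg in zymosan peritonitis; mice killed 30 min after zymosan. Peritoneal exudate lipid mediators and fatty acids profiled by UPLC-MS/MS, with LTC4 measured by ELISA; results expressed as fold change versus vehicle.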

- inhibition [1]: inactive
- concentration at 0.5 h [2]: 0.5 nM
- inhibition [3]: inactive
- inhibition [5]: inactive
- concentration at 0.5 h [9]: 20 nM
Structure (SMILES): C/C(=C\CC/C(C)=C/CC[C@]1(C)CCc2c(C)c(O)c(C)c(C)c2O1)CCC=C(CO)CO
- Activity (Mus musculus [4]): Active
- Activity (Mus musculus [6]): Active
- Activity (Mus musculus [7]): Active
- Activity (Monocyte): Toxic
- Activity (Mus musculus [8]): Active
- Activity (HepaRG): inactive
- Activity (Keratinocyte): Non-Toxic
- Activity (Mus musculus [10]): Active
